Screening data (PubChem BioAssay)
PRMT1 inh: inhibitors of human PRMT1. AID 652257. inhibition, % at 2.79 µM. recombinant PRMT1, activity-based probe fluorescence polarization. Q99873. 370,000 tested, 1.3% active;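 active means inhibition above about 21% made by adding two undisclosed values, limit read from the data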
Target sequence (Q99873 whole entry, looked up): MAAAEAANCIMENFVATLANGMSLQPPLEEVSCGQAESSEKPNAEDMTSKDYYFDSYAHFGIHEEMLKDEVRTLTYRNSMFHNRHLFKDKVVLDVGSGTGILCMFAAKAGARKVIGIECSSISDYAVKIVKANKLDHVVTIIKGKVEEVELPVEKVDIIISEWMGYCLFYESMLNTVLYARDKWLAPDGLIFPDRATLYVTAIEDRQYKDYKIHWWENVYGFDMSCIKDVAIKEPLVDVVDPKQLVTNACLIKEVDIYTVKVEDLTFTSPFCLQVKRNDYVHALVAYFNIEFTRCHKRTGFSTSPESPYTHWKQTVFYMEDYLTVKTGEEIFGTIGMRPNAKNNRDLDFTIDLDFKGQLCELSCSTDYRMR
PME-1 primary: blocks human protein phosphatase methylesterase 1. inhibition, % at 5.9 µM. Q9Y570. 320,000 tested, 0.53% active. recombinant PME-1, FP-Rh probe fluorescence polarization;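 active means inhibition above the campaign mean of all compounds plus 3 SD, cut at about 26% in these data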;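 further: competitive labeling of PME-1 active site by serine hydrolase directed probe; 0% = PME-1 with DMSO and 100% = wells lacking PME-1 enzyme; inhibitors block probe labeling so polarization falls and inhibition rises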
GSTO1 counter: GSTO1 inhibition, counter-screen for RBBP9 inhibitors; P78417; recombinant GSTO1, activity-based probe fluorescence polarization; inhibition, % at 5.96 µM; 300,000 tested, 1.1% active; AID 1974;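 active means inhibition above the campaign mean inhibition plus 3 SD, cut at about 35% in these data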;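 further: 0% = GSTO1-1 with DMSO and 100% = wells lacking GSTO1-1 enzyme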
Target sequence (P78417 whole entry, looked up): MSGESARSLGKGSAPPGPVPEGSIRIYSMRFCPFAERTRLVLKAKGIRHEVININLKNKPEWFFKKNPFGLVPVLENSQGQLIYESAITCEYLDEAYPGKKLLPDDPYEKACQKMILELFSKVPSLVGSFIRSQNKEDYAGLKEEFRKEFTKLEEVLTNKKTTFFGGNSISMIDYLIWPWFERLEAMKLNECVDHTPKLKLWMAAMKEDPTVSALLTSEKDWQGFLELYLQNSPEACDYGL
RBBP9 inhibitor: blocks human serine hydrolase RBBP9; inhibition, % at 7.94 µM; 220,000 tested, 0.2% active; recombinant RBBP9, FP-Rh probe fluorescence polarization; AID 1515; O75884;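 active means inhibition above the campaign mean of all tested compounds plus 3 SD, cut at about 14% in these data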;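 further: plate controls were DMSO wells with RBBP9 for no effect and wells lacking RBBP9 protein for full effect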
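Measured by – fluorescence polarization · Test system – RBBP9 protein · Input – 2.5 µM RBBP9 dispensing solution, before mixing · Measure – percent inhibition from mP, scaled between DMSO and no-protein wells · Benchmarks – DMSO-treated enzyme wells and wells lacking RBBP9 · Times – preincubation 30 min plus labeling 45 min at 25 °C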
PAD4 FP inh: PAD4 (human) enzyme inhibition | recombinant PAD4, RCA probe fluorescence polarization | 330,000 tested, 0.41% active | Q9UM07 | AID 485272 | inhibition, % at 6.36 µM;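 active means percent inhibition above a cutoff equal to the mean of all tested compounds plus 3 SD, cut at about 15% in these data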;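 further: 0% = PAD4 with RCA probe and DMSO and 100% = probe without PAD4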
Fam108B inh: counter-screen for RBBP9 inhibitors: inhibitors of mouse Fam108B | inhibition, % at 9.51 µM | recombinant Fam108B, FP-Rh probe fluorescence polarization | 300,000 tested, 0.33% active;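 active means inhibition above the screen mean inhibition plus 3 SD, computed separately per campaign, cut at about 18% in these data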;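 further: inhibitors lower polarization as less probe binds the enzyme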
PRMT1 inh conf: confirmation of human PRMT1 inhibitors; shares compounds with PRMT1 inh; recombinant His-PRMT1, activity-based probe fluorescence polarization; 3,300 tested, 42% active; inhibition, % at 2.79 µM;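 active means mean inhibition across replicates above the hit cutoff derived for the earlier primary screen, cut at about 22% in these data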
An asterisk follows results filed as active. The list is not random: actives were taken first. Their share in the collection is about 2.3%.

For CCOc1cc(/C=C2\C(=O)N(Cc3ccco3)C(C)=C2C(=O)OC)ccc1O the results were PRMT1 inh 46*, PME-1 primary 5, GSTO1 counter 16, RBBP9 inhibitor 7, PAD4 FP inh 1, Fam108B inh 8 and PRMT1 inh conf 15.
For COC(=O)N1C(=O)[C@@](c2ccccc2)(C2CCCC2)N1C(=O)OC the results were PME-1 primary 23, GSTO1 counter 8, PAD4 FP inh 4 and Fam108B inh 6.
O=C(Nc1ccnn1C1CCN(C2CCCCC2)CC1)c1ccccc1 was read as PRMT1 inh -7, PME-1 primary -6, GSTO1 counter -1, PAD4 FP inh -1 and Fam108B inh -2.
Screening COc1cc(Cl)ccc1NC(=S)N(CCCN1CCOCC1)Cc1cn(C)c2ccccc12 returned PRMT1 inh 34*, PME-1 primary 2, GSTO1 counter 0, RBBP9 inhibitor -4, PAD4 FP inh 1, Fam108B inh 7 and PRMT1 inh conf 37*.
`CCOc1ccc2nc(/N=C/c3nc(-c4ccc(Br)cc4)oc3O)sc2c1` gave PRMT1 inh -2, PME-1 primary 7, GSTO1 counter -1, RBBP9 inhibitor -10, PAD4 FP inh -7 and Fam108B inh -6.
For O=C(CSc1nc2[nH]ncc2c(=O)[nH]1)NCc1ccc(F)cc1 the results were PRMT1 inh -5, PME-1 primary 2, GSTO1 counter 3, RBBP9 inhibitor -11, PAD4 FP inh 2 and Fam108B inh -4.
For CN1C(=O)CC(c2ccco2)Sc2ccccc21 (stereo not drawn) the results were PRMT1 inh 4, PME-1 primary 0, GSTO1 counter -5, RBBP9 inhibitor -4, PAD4 FP inh -1 and Fam108B inh 0.
For Nc1cccn2c(-c3ccc(Cl)c(Cl)c3)cnc12 the results were PRMT1 inh 32*, PME-1 primary 6, GSTO1 counter -9, RBBP9 inhibitor -2, PAD4 FP inh -16, Fam108B inh 16 and PRMT1 inh conf -3.
COC(=O)c1cc(N2CCN(C)CC2)nc2ccccc12 was read as PRMT1 inh 83*, PME-1 primary -7, GSTO1 counter 11, RBBP9 inhibitor -4, PAD4 FP inh 1, Fam108B inh 1 and PRMT1 inh conf 5.
For NNC(=S)Nc1cccc(-c2n[nH]c(=S)o2)c1 the results were PRMT1 inh 34*, PME-1 primary 16, GSTO1 counter 2, RBBP9 inhibitor -10, PAD4 FP inh 3, Fam108B inh 4 and PRMT1 inh conf 8.
CC(=O)Nc1nc2cc3c(cc2s1)OCCO3 was read as PRMT1 inh 4, PME-1 primary -5, GSTO1 counter -3, PAD4 FP inh -7 and Fam108B inh -1.
For Cc1ccc(C(O)C(=O)c2ccco2)cc1 (stereo not drawn) the results were PRMT1 inh 0, PME-1 primary 1, GSTO1 counter 2, PAD4 FP inh -3 and Fam108B inh 3.
`FC(F)(F)c1ccccc1NC(=S)OCCN1CCCC12CCC(c1ccccc1)CC2` (stereo not drawn) gave PRMT1 inh 42* and PRMT1 inh conf 25*.
For CN(C)c1ccc(N2C(=O)CC(Sc3ccccc3C(=O)O)C2=O)cc1 (stereo not drawn) the results were PRMT1 inh 82*, PME-1 primary 1, GSTO1 counter 9, RBBP9 inhibitor -6, PAD4 FP inh 8, Fam108B inh -7 and PRMT1 inh conf 43*.
For CC1(C)Cc2c(C#N)c(N3CCCC3)nc(-c3ccco3)c2CO1 the results were PRMT1 inh 27*, PME-1 primary -7, GSTO1 counter 0, RBBP9 inhibitor -3, PAD4 FP inh -14, Fam108B inh 0 and PRMT1 inh conf 26*.
Screening CCOC(=O)CC(=O)CSc1nccc(-c2cccnc2)n1 returned PRMT1 inh 38*, PME-1 primary -1, GSTO1 counter -1, RBBP9 inhibitor -1, PAD4 FP inh 1, Fam108B inh 5 and PRMT1 inh conf 8.
O=C1C2C(C(=O)N1CCc1ccccc1)C1C=CC2C12CC2 (stereo not drawn) was read as PRMT1 inh -3, PME-1 primary -2, GSTO1 counter -3, RBBP9 inhibitor -3, PAD4 FP inh -2 and Fam108B inh 0.
For Cc1ccccc1N1C(=O)c2cccc3c(N(C)CCO)ccc(c23)C1=O the results were PRMT1 inh 71*, PME-1 primary -1, GSTO1 counter 5, RBBP9 inhibitor -6, PAD4 FP inh 4, Fam108B inh -6 and PRMT1 inh conf 63*.
`O=C(Nc1ccc(S(=O)(=O)N2CCOCC2)cc1)c1ccc2c(c1)S(=O)(=O)c1ccccc1C2=O` gave PRMT1 inh 3, PME-1 primary 4, GSTO1 counter -2, RBBP9 inhibitor -2, PAD4 FP inh -3 and Fam108B inh -1.
NC(CSS(=O)(=O)O)=NCCC12CC3CC(CC(O)(C3)C1)C2 was read as PRMT1 inh 41*, PME-1 primary -1, GSTO1 counter 13, RBBP9 inhibitor 3, PAD4 FP inh 2, Fam108B inh 0 and PRMT1 inh conf 44*.
O=[N+]([O-])c1cccc(SSc2cccc([N+](=O)[O-])c2)c1 was read as PRMT1 inh 83* and PRMT1 inh conf 95*.
Cc1ccc(C)c2nc3sc(C(=O)N4CCOCC4)c(N)c3cc12 was read as PRMT1 inh 9, PME-1 primary 7, GSTO1 counter 2, RBBP9 inhibitor -8, PAD4 FP inh -4 and Fam108B inh 3.
S=c1[nH]nc(-c2ccncc2)n1/N=C/C(Cl)=C\c1ccccc1 was read as PRMT1 inh 34*, PME-1 primary -5, GSTO1 counter 7, RBBP9 inhibitor -7, PAD4 FP inh 4, Fam108B inh -1 and PRMT1 inh conf 19.
COc1ccc(-n2nc(C(=O)NCCCN3CCCC3=O)c3c4ccccc4n(C)c3c2=O)cc1Cl was read as PME-1 primary -2, GSTO1 counter 3, PAD4 FP inh -2 and Fam108B inh -5.
For Cc1ccc(CN(C)C(=O)c2ccc3c(c2)NC(=O)CS3)o1 the results were PRMT1 inh 40*, PME-1 primary -5, GSTO1 counter 2, RBBP9 inhibitor -3, PAD4 FP inh -1, Fam108B inh 0 and PRMT1 inh conf 5.
C=CCn1c(C)cc(C(=O)CSc2ccc(NC(C)=O)cc2)c1C was read as PRMT1 inh 1, PME-1 primary 1, GSTO1 counter 0, RBBP9 inhibitor 2, PAD4 FP inh -4 and Fam108B inh -1.
CC(C)NC(=O)c1cc(-c2ccco2)nn1-c1ccc(Cl)cc1 was read as PRMT1 inh 31*, PME-1 primary 3, GSTO1 counter 0, RBBP9 inhibitor -15, PAD4 FP inh -5, Fam108B inh -3 and PRMT1 inh conf 20.
`O=C(O)CN1C(=O)C2C3CC(C2C1=O)C1C(c2ccc(Cl)cc2)c2sc(=O)[nH]c2SC31` (stereo not drawn) gave PRMT1 inh 64*, PME-1 primary 1, GSTO1 counter 7, RBBP9 inhibitor 1, PAD4 FP inh -1, Fam108B inh 2 and PRMT1 inh conf 15.
`OCCSc1nc(-c2ccccc2)nc2c1CCC2` gave PRMT1 inh -2, PME-1 primary -3, GSTO1 counter -2, RBBP9 inhibitor 0, PAD4 FP inh -1 and Fam108B inh -3.
